Assay results of several laboratories.
Protocols differ between the studies behind these lines.
Mode: inhibitor
EGFR T790M: Epidermal growth factor receptor (EGFR, Homo sapiens, UniProt P00533, T790M)
EGFR L858R/T790M: Epidermal growth factor receptor (EGFR, Homo sapiens, UniProt P00533, L858R/T790M)
EGFR: Epidermal growth factor receptor (EGFR, Homo sapiens, UniProt P00533)
EGFR L858R: Epidermal growth factor receptor (EGFR, Homo sapiens, UniProt P00533, L858R)

COc1cc2ncnc(Nc3ccc(Oc4ccccc4)cc3C)c2cc1OC  inhibition (EGFR T790M; enzyme activity; 1 µM): 50%
COc1cc(N(C)CCN(C)C)c(NC(=O)C=C(C)C)cc1Nc1nc(Nc2cnn(C)c2)c2sccc2n1  inhibition (EGFR L858R/T790M; enzyme activity; ELISA; 0.1 µM): 25.1%
CN(C)C1CCN(CC#Cc2nn(C3CCCC3)c3nc(NCc4ccccc4)ncc23)C1 (stereo not shown)  inhibition (EGFR; enzyme activity; FRET; 10 µM): 17%
COc1cc2ncnc(Nc3cccc(OCCn4ccnc4[N+](=O)[O-])c3)c2cc1OCCCN1CCOCC1  inhibition (EGFR; enzyme activity; FRET; 1 µM): 30%
C=CC(=O)Nc1cc(Nc2nc(N3CCc4sccc4C3)c3sccc3n2)c(OC)cc1N1CCN(C)CC1  inhibition (EGFR L858R/T790M; enzyme activity; ELISA; 0.1 µM): 25.6%
COc1cc(-c2cc(-c3ccc(N4CCNCC4)cc3)cnc2N)cc(OC)c1OC  inhibition (EGFR T790M; enzyme activity; 1 µM): 4%
CS(=O)(=O)Nc1cccc(-c2csc(NC(=O)CSc3nc4nccnc4c(=O)n3CCc3ccccc3)n2)c1  inhibition (EGFR L858R; enzyme activity; 10 µM): -1%
COc1cc2ncnc(Nc3ccc(Oc4ccccc4)c(C)c3C)c2cc1OC  inhibition (EGFR T790M; enzyme activity; 1 µM): 22%
C/C=C/C(=O)Nc1cc(Nc2nc(Nc3cnn(C)c3)c3sccc3n2)c(OC)cc1N(C)CCN(C)C  inhibition (EGFR L858R/T790M; enzyme activity; ELISA; 0.1 µM): 18.3%
COCCOc1cc2ncnc(Nc3cccc(OCCn4ccnc4[N+](=O)[O-])c3)c2cc1OCCOC  inhibition (EGFR; enzyme activity; FRET; 1 µM): 28%
C=CC(=O)Nc1cc(Nc2nc(N3CCc4sccc4C3)c3cccnc3n2)c(OC)cc1N1CCN(CC)CC1  inhibition (EGFR L858R/T790M; enzyme activity; ELISA; 0.1 µM): 23.4%
CNCc1ccc(-c2cc(-c3nc(-c4ccc(S(=O)(=O)C(C)C)cc4)cnc3N)on2)cc1  inhibition (EGFR; enzyme activity; 0.4 µM): 0%
C=CC(=O)Nc1cc(Nc2nccc(Nc3cc(Cl)c(F)cc3C(C)(C)O)n2)c(OC)cc1N1CC[C@@H](N(C)C)C1  inhibition (EGFR; enzyme activity; 1 µM): 76%
C=C(Cl)C(=O)Nc1cc(Nc2nc(N3CCCC3)c3sccc3n2)c(OC)cc1N(C)CCN(C)C  inhibition (EGFR L858R/T790M; enzyme activity; ELISA; 0.1 µM): 12.7%
CC/C(=N\NC(=O)NCc1cccc(O)c1)c1ccc(O)c(C)c1O  inhibition (EGFR L858R; enzyme activity; 0.1 µM): 0.5%
CCC(=O)Nc1cc(Nc2nc(N3CCc4sccc4C3)c3cccnc3n2)c(OC)cc1N1CCOCC1  inhibition (EGFR L858R/T790M; enzyme activity; ELISA; 0.1 µM): 7.6%
CNc1cc(Oc2cc(C(=O)Nc3cc(N4CCN(C)CC4)cc(C(F)(F)F)c3)ccc2C)ncn1  inhibition (EGFR; target engagement in cells; chemoproteomics; Huh-7; 1 µM): -15.5%
O=C(CSc1nc2nccnc2c(=O)n1CCc1ccccc1)Nc1nccs1  inhibition (EGFR L858R; enzyme activity; 10 µM): 1%
CCCS(=O)(=O)Nc1ccc(F)c(C(=O)c2c[nH]c3ncc(-c4ccc(Cl)cc4)cc23)c1F  inhibition (EGFR; enzyme activity; 1 µM): < 10%
